Results published in PMC3954503 (Journal of Medicinal Chemistry, 2014).
Where two headings read alike, the source gives them in different places.

Key:
[1] = test system: HIV-1 FSS RNA upper stem-loop; assay: SPR binding to immobilized HIV-1 FSS RNA upper stem-loop; conditions: for increased affinity over 2 and 3 / weaker binding / decrease in affinity relative to dimers 4 and 5: SPR KD ratio
In short: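 Streptavidin (about 2000 RU) on a CM5 chip; 5′-biotin HIV-1 FSS RNA (500 nM) captured once at about 300 RU and once at about 1200 RU, against a biotin-blocked reference cell. Compound series run in (a) HBS pH 7.4 at 60 μL/min or (b) HEPES/NaCl/MgCl2/Tween-20 at 50 μL/min, each injection at least twice. For (a), ≥5 sensorgrams globally fit to a 1:1 Langmuir model; for (b), individual fits; ka, kd, KD derived.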

[2] = test system: HIV-1 FSS RNA upper stem-loop; conditions: conditions (a) HBS buffer; ref [35]; cited from earlier work
tRNA = conditions: previously found; cited from earlier work
[3] = test system: pseudotyped HIV-1 virions; assay: Single-round infectivity assay with pseudotyped HIV-1; format: cell-based
HTLV-2 FSS RNA = assay: SPR binding to HTLV-2 FSS RNA; conditions: concentrations up to 3 μM; HBS buffer
In short: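 SPR on a CM5 chip with about 2000 RU streptavidin, immobilized by EDC/NHS. 5′-Biotin HTLV-2 FSS RNA (500 nM) captured to about 300–1200 RU; the biotin-blocked flow cell served as reference. Test compound flowed at varying concentrations in HBS (0.01 M HEPES, 0.150 M NaCl, pH 7.4) at 60 μL/min. Each concentration injected at least twice; sensorgrams reference-subtracted and blank-corrected.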

[4] = test system: Gag:Gag-Pol ratio in pseudotyped virions; assay: Western blot of isolated viral particles for RT and p24; format: cell-based, HIV-1; conditions: for RT in unprocessed Gag-Pol (p160) relative to mature RT (p66 + p51) / amount of RT relative to capsid protein p24: Western blot of viral particles; for amount of RT relative to capsid protein p24: as a function of added compound
In short: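 HEK293T producer cells co-transfected with env-deleted, GFP-carrying HIV-1NL4–3 proviral vector and VSV-G vector (1:0.5, Fugene HD). Test compound added 4 h post-transfection; virions collected from media at 24 h through a 0.45-μm filter. Equal p24-ELISA loads were pelleted through a 20% sucrose cushion at 100,000g, then Western blotted for RT and p24.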

[5] = test system: pDualHIV(0) transfected HEK 293FT cells; assay: Dual-luciferase control assay, pDualHIV; format: cell-based, human
In short: (§1)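 HEK 293FT cells plated at 1.5 × 10^4 cells/well 6 h before transfection, in DMEM with 10% FBS. Transfected with 0.2 μg reporter plasmid (lipofectamine 2000). At 5 h, test compound (0–50 μM) added in triplicate for 36 h at 37 °C. Cells PBS-washed and lysed; Rluc and Fluc read by dual-luciferase assay. Fluc/Rluc ratio expressed relative to untreated cells, set to 100%.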

HEK 293FT cells [6] = assay: Cell permeation by fluorescence microscopy; format: cell-based, human; conditions: HEK 293FT, 50, 100, 200, and 500 μM for 12 h
In short: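 HEK 293FT cells grown to 80% confluence at 37 °C, 5% CO2, in DMEM with 10% FBS and 1% penicillin-streptomycin. Cells exposed to test compound for 12 h (methods give 50 μM; the text lists 50–500 μM). Washed twice with PBS to remove surface-bound compound, then imaged in buffer by fluorescence microscopy with 358-nm excitation and 460-nm emission filters.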

HEK 293FT cells [7] = assay: WST-1 cell viability assay; format: cell-based, human; conditions: 24 h
In short: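 HEK 293FT cells grown to 80% confluence in 96-well plates (DMEM, 10% FBS, 37 °C). Test compound (up to 0.5 mM) or sterile water control added in triplicate for 24 h at 37 °C. Premix WST-1 reagent then added for 2 h at 37 °C. Absorbance at 450 minus 690 nm, blank-corrected, plotted against concentration; mean of three with SD.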

HIV-1 FSS DNA = assay: Fluorescence titration with HIV-1 FSS DNA; format: binding; conditions: by fluorescence
In short: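 Fluorescence titration in 20 mM HEPES, 150 mM NaCl, with test compound at 1 μM. HIV-1 FSS RNA (10 μM stock) or FSS DNA (40 μM stock) titrated in. Each addition mixed, then 10 min to equilibrate. Benzo[g]quinoline fluorescence quenching read three times, 1 min apart, and corrected for dilution to give KD. Selectivity compares the FSS RNA and FSS DNA KDs.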

[8] = test system: HIV-1 FSS-dependent −1 frameshifting in HEK 293FT cells; assay: Dual-luciferase frameshift assay, pDualHIV; format: cell-based, human; conditions: pDualHIV(−1)
In short: as §1

HIV-1 FSS RNA = conditions: read-out: KD for HIV-1 FSS; ref [31]; cited from earlier work
[9] = conditions (a) HBS buffer (0.01 M HEPES, 0.150 M NaCl, pH = 7.4), global fit
[10] = conditions (b) 20 mM HEPES, 150 mM NaCl, 5 mM MgCl2, 0.005% Tween-20

2-ethyl benzo[g]quinoline carboxylic acid
binding to HIV-1 FSS RNA by SPR (qualitative) [1]: No binding was observed

CCc1nc2ccccc2cc1C(=O)N[C@@H](C/C=C/C[C@H](NC(=O)c1cc2ccccc2nc1CC)C(=O)N1CCC[C@H]1C(=O)N[C@@H](Cc1ccccc1)C(=O)NCCCN)C(=O)N1CCC[C@H]1C(=O)N[C@@H](Cc1ccccc1)C(=O)NCCCN [Compound 3]
association rate, ka [2]: 1.62 × 10^3 M^–1s^-1 | dissociation rate kd [2]: 7.5 × 10^–3 s^–1 | affinity for tRNA (tRNA): no measurable affinity | activity in pseudotyped HIV-1 assay ([3]; preliminary experiments (data not shown)): no activity

CCc1nc2cc3ccccc3cc2cc1C(=O)N[C@@H](C/C=C\C[C@H](NC(=O)c1cc2cc3ccccc3cc2nc1CC)C(=O)N1CCC[C@H]1C(=O)N[C@@H](Cc1ccccc1)C(=O)NCCCN)C(=O)N1CCC[C@H]1C(=O)N[C@@H](Cc1ccccc1)C(=O)NCCCN [Compound 4]
binding to HTLV-2 FSS by SPR (HTLV-2 FSS RNA): no binding was observed | lower concentration than RG501 for roughly equivalent increase in RT [4]: 37.5 fold | RT in unprocessed Gag-Pol (p160) relative to mature RT (p66 + p51) [4]: increased significantly | amount of RT relative to capsid protein p24 [4]: increasing amounts of RT | change in Fluc to Rluc ratio relative to untreated cells [5]: No change | cell penetration (internalization) (HEK 293FT cells [6]): internalized | increased affinity over 2 and 3 [1]: approximately 50 fold | association rate, ka [1, 9]: (4.25 ± 0.22) × 10^4 M^–1s^-1 | dissociation rate kd [1, 9]: (4.11 ± 0.02) × 10^–3 s^–1 | association rate, ka [1, 10]: (2.17 ± 0.77) × 10^4 M^–1s^-1 | dissociation rate kd [1, 10]: (1.35 ± 0.03) × 10^–3 s^–1 | Kd ([1]; read-out: affinity (KD) for HIV-1 FSS by SPR, HBS buffer): 89 nM | concentrations at which no significant toxicity occurred (HEK 293FT cells [7]): below 60 μM

CCc1nc2cc3ccccc3cc2cc1C(=O)N[C@@H](C/C=C/C[C@H](NC(=O)c1cc2cc3ccccc3cc2nc1CC)C(=O)N1CCC[C@H]1C(=O)N[C@@H](Cc1ccccc1)C(=O)NCCCN)C(=O)N1CCC[C@H]1C(=O)N[C@@H](Cc1ccccc1)C(=O)NCCCN [Compound 5]
binding to HTLV-2 FSS by SPR (HTLV-2 FSS RNA): no binding was observed | lower concentration than RG501 for roughly equivalent increase in RT [4]: 37.5 fold | RT in unprocessed Gag-Pol (p160) relative to mature RT (p66 + p51) [4]: increased significantly | amount of RT relative to capsid protein p24 [4]: increasing amounts of RT | change in Fluc to Rluc ratio relative to untreated cells [5]: No change | cell penetration (internalization) (HEK 293FT cells [6]): internalized | increased affinity over 2 and 3 [1]: approximately 50 fold | association rate, ka [1, 9]: (3.99 ± 0.37) × 10^4 M^–1s^-1 | dissociation rate kd [1, 9]: (3.75 ± 0.12) × 10^–3 s^–1 | association rate, ka [1, 10]: (3.68 ± 1.45) × 10^4 M^–1s^-1 | dissociation rate kd [1, 10]: (3.46 ± 2.05) × 10^–3 s^–1 | concentrations at which no significant toxicity occurred (HEK 293FT cells [7]): below 60 μM | selectivity for FSS RNA vs FSS DNA (HIV-1 FSS DNA): no selectivity

C=CC[C@H](NC(=O)c1cc2cc3ccccc3cc2nc1CC)C(=O)N1CCC[C@H]1C(=O)N[C@@H](Cc1ccccc1)C(=O)NCCCN [Compound 6]
weaker binding / decrease in affinity relative to dimers 4 and 5 [1]: 200 fold | association rate, ka [1, 9]: (1.16 ± 0.06) × 10^3 M^–1s^-1 | dissociation rate kd [1, 9]: (2.25 ± 0.01) × 10^–2 s^–1

CCc1nc2cc3ccccc3cc2cc1C(=O)N[C@@H](C/C=C\C[C@H](N)C(=O)N1CCC[C@H]1C(=O)N[C@@H](Cc1ccccc1)C(=O)NCCCN)C(=O)N1CCC[C@H]1C(=O)N[C@@H](Cc1ccccc1)C(=O)NCCCN [Compound 7]
weaker binding / decrease in affinity relative to dimers 4 and 5 [1]: approximately 200 fold | association rate, ka [1, 9]: (4.58 ± 1.27) × 10^3 M^–1s^-1 | dissociation rate kd [1, 9]: (1.21 ± 0.00) × 10^–2 s^–1

CCc1nc2cc3ccccc3cc2cc1C(=O)N[C@@H](C/C=C/C[C@H](N)C(=O)N1CCC[C@H]1C(=O)N[C@@H](Cc1ccccc1)C(=O)NCCCN)C(=O)N1CCC[C@H]1C(=O)N[C@@H](Cc1ccccc1)C(=O)NCCCN [Compound 8]
weaker binding / decrease in affinity relative to dimers 4 and 5 [1]: 30 fold | association rate, ka [1, 9]: (7.71 ± 4.9) × 10^3 M^–1s^-1 | dissociation rate kd [1, 9]: (1.63 ± 1.12) × 10^–1 s^–1

NCCCNC(=O)[C@H](Cc1ccccc1)NC(=O)[C@@H]1CCCN1C(=O)[C@@H](N)C/C=C/C[C@H](N)C(=O)N1CCC[C@H]1C(=O)N[C@@H](Cc1ccccc1)C(=O)NCCCN [Compound 10]
increase in Fluc to Rluc ratio (−1 PRF) ([8]; at 50 μM, 36 h): no significant effect | binding to HIV-1 FSS RNA by SPR (qualitative) [1]: completely abrogated binding | association rate, ka ([1]; conditions a, b (both buffers)): none obsd | dissociation constant, KD ([1]; conditions a, b (both buffers)): none obsd | dissociation rate kd ([1]; conditions a, b (both buffers)): none obsd | decrease in infectivity ([3]; 40 μM, producer cells treated): modest decrease

CCc1nc2cc3ccccc3cc2cc1C(=O)N[C@@H](CSSC[C@H](NC(=O)c1cc2cc3ccccc3cc2nc1CC)C(=O)N1CCC[C@H]1C(=O)N[C@@H](Cc1ccccc1)C(=O)NCCCN)C(=O)N1CCC[C@H]1C(=O)N[C@@H](Cc1ccccc1)C(=O)NCCCN [Compound 11]
binding to HTLV-2 FSS by SPR (HTLV-2 FSS RNA): no binding was observed | cell penetration (internalization) (HEK 293FT cells [6]): internalized | stimulation of HIV-1 frameshifting ([8]; concentrations above 10 µM not examined): approximately 25% | weaker binding / decrease in affinity relative to dimers 4 and 5 [1]: ~7 fold | association rate, ka [1, 9]: (1.07 ± 0.07) × 10^4 M^–1s^-1 | dissociation rate kd [1, 9]: (7.92 ± 0.53) × 10^–3 s^–1 | concentrations at which compound proved toxic (HEK 293FT cells [7]): above 10 μM

COc1cccc2c1C(=O)c1c(O)c3c(c(O)c1C2=O)C[C@@](O)(C(=O)CO)C[C@@H]3O[C@H]1C[C@H](N)[C@H](O)[C@H](C)O1 [Doxorubicin]
Kd (HIV-1 FSS RNA): 2800 nM
